From ChEMBL document CHEMBL4477278, “Synthesis and evaluation of 8-hydroxyquinolin derivatives substituted with (benzo[d][1,2]selenazol-3(2H)-one) as effective inhibitor of metal-induced Aβ aggregation and antioxidant” (Bioorg Med Chem, 2016) come the findings set out here.

The nature of data set [1]: Antioxidant activity assessed as glutathione peroxidase-like activity in phosphate buffer measured as initial rate for the reduction of cumene hydroperoxide by GSH at 80 uM in presence of NADPH by coupled reductase assay. Type of data set: functional. In outline:
(§1)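 Coupled reductase assay in 100 mM potassium phosphate pH 7.5 at 25 °C: 2 mM GSH, 1 mM EDTA, 1.3 U/mL glutathione reductase, 0.4 mM NADPH, 80 µM selenium compound. Reaction started with 1.6 mM peroxide. Initial rate is taken from NADPH oxidation at 340 nm over the first 5–10% of reaction (ε 6.22 mM⁻¹cm⁻¹). Triplicate, mean ± SD.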

Data set [2] in a line: Antioxidant activity assessed as glutathione peroxidase-like activity in phosphate buffer measured as initial rate for the reduction of […] by GSH at 80 uM in presence of NADPH by coupled reductase assay. It counts as functional. The method, boiled down: as §1
A short description of data set [3]: Antioxidant activity assessed as glutathione peroxidase-like activity in phosphate buffer measured as initial rate for the reduction of tert-butyl hydroperoxide by GSH at 80 uM in presence of NADPH by coupled reductase assay. It counts as functional. The method, boiled down:
as §1

A short description of data set [4]: Antioxidant activity assessed as Cum-OOH scavenging at 10 uM measured after 300 mins in presence of GSH and NADPH. It counts as functional. In outline: (§2)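 Kinetic peroxide removal in 100 mM phosphate buffer pH 7.5 at 25 °C with 1 mM EDTA, 0.25 mM GSH, 0.50 mM NADPH, 1.3 U/mL glutathione reductase, 0.20 mM peroxide and 10 µM catalyst. NADPH consumption followed over time. Means of three independent experiments.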

Data set [5] can be described thus: Antioxidant activity assessed as H2O2 scavenging at 10 uM measured after 200 to 220 mins in presence of GSH and NADPH. It counts as functional. The method, boiled down:
as §2

Data set [6] is described as follows: Permeability of the compound at 100 ug/ml measured after 10 hrs by PAMPA-BBB assay. Type of data set: ADME. Particulars: read-out: Peff. The method, boiled down: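 PAMPA-BBB: filter coated with porcine brain lipid in dodecane (20 mg/mL). Compound is dissolved in DMSO (5 mg/mL) and diluted 50-fold in PBS/EtOH 7:3 to 100 µg/mL in donor wells, with PBS/EtOH acceptor. Plates stand 10 h at 25 °C, then acceptor concentration is read by UV at five wavelengths, four wells, at least three runs. Pe is calculated by formula; assay validated with 13 reference drugs.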
Background: The PAMPA barrier holds no transporters, so it reflects passive diffusion.

Data set [7] can be described thus: Antioxidant activity assessed as t-BuOOH scavenging at 10 uM measured after 300 mins in presence of GSH and NADPH. It counts as functional. The method, boiled down: as §2
A short description of data set [8]: Antioxidant activity assessed as AAPH radical scavenging activity preincubated for 10 mins followed by AAPH challenge measured as trolox equivalents measured at every min for 120 mins by ORAC-FL assay. It counts as functional. In outline: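 ORAC-FL: compound diluted in 75 mM phosphate buffer pH 7.4, premixed with fluorescein (70 nM final) for 10 min at 37 °C, then AAPH added. Fluorescence (ex 485, em 520 nm) read each minute for 120 min. Net AUC versus blank is converted to Trolox equivalents using a Trolox standard curve (10–100 µM). Triplicates, at least three independent runs.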

Data set [9] in a line: Inhibition of Cu2+ induced aggregation of recombinant human amyloid beta (1 to 42) at 50 uM after 24 hrs by thioflavin-T based fluorescence assay. The method, boiled down: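 Aβ1–42 (stock in 1% ammonium hydroxide), 25 µM final, with or without CuSO4 (25 µM) and compound (50 µM) in HEPES pH 6.6 with NaCl, incubated 24 h at 37 °C. Samples then diluted tenfold into 50 mM glycine-NaOH pH 8.0 containing 5 µM thioflavin T for fluorescence read-out.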

The nature of data set [10]: Metal chelating activity of the compound assessed as Fe3+ complex formation by measuring maximum absorption wave length at 50 uM measured after 30 mins by UV-Vis spectrometry (reference value: 301 nm). It counts as functional. The method, boiled down:
(§3)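 Compound (50 µM final) with or without metal salt (CuSO4, FeSO4, FeCl3 or ZnCl2, 50 µM final) in 20 mM HEPES, 150 mM NaCl, pH 7.4. After 30 min, UV-vis absorption spectra are recorded at room temperature.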

A short description of data set [11]: Metal chelating activity of the compound assessed as Cu2+ complex formation by measuring maximum absorption wave length at 50 uM measured after 30 mins by UV-Vis spectrometry (reference value: 301 nm). It counts as functional. In outline: as §3
A short description of data set [12]: Metal chelating activity of the compound assessed as Zn2+ complex formation by measuring maximum absorption wave length at 50 uM measured after 30 mins by UV-Vis spectrometry (reference value: 301 nm). Type of data set: functional. The method, boiled down: as §3
Data set [13] in a line: Metal chelating activity of the compound assessed as Fe2+ complex formation by measuring maximum absorption wave length at 50 uM measured after 30 mins by UV-Vis spectrometry (reference value: 301 nm). Type of data set: functional. The method, boiled down:
as §3

Turning to `O=c1c2cc(F)ccc2[se]n1-c1ccc2cccc(O)c2n1`, the Activity in data set [1] was 15.9 µM/min; in [2], 64.3 µM/min; in [3], 20.4 µM/min.
As for `O=c1c2cc(C(F)(F)F)ccc2[se]n1-c1ccc2cccc(O)c2n1`, the Activity is 5.6 µM/min in data set [1], 69.9 µM/min in [2] and 8 µM/min in data set [3].
For `O=c1c2ccc(Cl)cc2[se]n1-c1ccc2cccc(O)c2n1` the same measures were 23.3 µM/min, 45 µM/min and 7.1 µM/min.
Regarding `O=c1c2c(Cl)cccc2[se]n1-c1ccc2cccc(O)c2n1`, the Activity in data set [4] was 68%; in data set [5], 65%; in [1], 35.1 µM/min; in data set [2], 155 µM/min; in [7], 38%; in data set [3] it was 52.1 µM/min. For the same compound, in [6], the Papp at 10 h, 100 ug/ml was determined as 78 nm/s. In addition, in data set [8], the Activity (umolequiv/umol) worked out at 0.9.
For the compound `O=c1c2ccccc2[se]n1-c1ccccc1`, the Activity in data set [1] was determined as 22.6 µM/min; in data set [2], 113 µM/min; in data set [3], 47.6 µM/min.
Take `O=c1c2ccc(F)cc2[se]n1-c1ccc2cccc(O)c2n1`: the Activity in data set [1] amounted to 11.1 µM/min; in data set [2], 77.3 µM/min; in data set [3], 6.4 µM/min.
One may read the inhibition as the relative decrease from the control value, in per cent. Take `O=c1c2c(C(F)(F)F)cccc2[se]n1-c1ccc2cccc(O)c2n1`: the inhibition in [9] amounted to 79%. Further, the Activity in [4] worked out at 77%; in [5], 68%; in [1] it was 31.7 µM/min; in data set [2], 161 µM/min; in data set [7], 67%; in data set [3] it was 62 µM/min. For the same compound, the Papp at 10 h, 100 ug/ml in [6] is 101 nm/s. The Activity (umolequiv/umol) in data set [8] is 0.2.
In the case of `O=c1c2ccc(C(F)(F)F)cc2[se]n1-c1ccc2cccc(O)c2n1`, the Activity stood at 16.1 µM/min in [1], 64.2 µM/min in data set [2] and 10.6 µM/min in [3].
In the same order, the values of `O=c1c2ccccc2[se]n1-c1ccc2cccc(O)c2n1` are 17.1 µM/min, 49.9 µM/min and 14 µM/min.
For the compound `O=c1c2cc(Cl)ccc2[se]n1-c1ccc2cccc(O)c2n1`, the Activity in data set [1] stood at 23.9 µM/min; in data set [2], 45 µM/min; in data set [3], 6.9 µM/min.
Take `O=c1c2cc(O)ccc2[se]n1-c1ccc2cccc(O)c2n1`: the Activity came out at 300 nm in [10]; 47% in data set [4]; 60% in data set [5]; 316 nm in data set [11]; 304 nm in data set [12]; 24.3 µM/min in [1]. In addition, the Activity in data set [2] was determined as 106 µM/min; in data set [7] it was 30%; in [13], 297 nm; in [3] it was 63.4 µM/min. The inhibition in data set [9] is 60%. Besides, the Papp at 10 h, 100 ug/ml in [6] is 59 nm/s. Further, the Activity (umolequiv/umol) in data set [8] was 2.6.
On to `O=c1c2cccc(F)c2[se]n1-c1ccc2cccc(O)c2n1`, for which the Activity is 66% in [4]; 62% in data set [5]; 24.1 µM/min in [1]; 152 µM/min in data set [2]; 31% in [7]; 55.5 µM/min in data set [3]. The Papp at 10 h, 100 ug/ml in data set [6] was determined as 111 nm/s. In addition, the Activity (umolequiv/umol) in data set [8] was found to be 3.6.
In the case of `Oc1c(I)cc(Cl)c2cccnc12`, the inhibition in data set [9] was 87%. Besides, the Activity (umolequiv/umol) in [8] came to 0.5.
As for `O=c1c2cccc(C(F)(F)F)c2[se]n1-c1ccc2cccc(O)c2n1`, the Activity in data set [1] was found to be 30 µM/min; in data set [2], 132 µM/min; in data set [3] it was 31.7 µM/min. Further, the Papp at 10 h, 100 ug/ml in data set [6] stood at 133 nm/s. In addition, the Activity (umolequiv/umol) in data set [8] amounted to 0.3.
With `O=c1c2c(F)cccc2[se]n1-c1ccc2cccc(O)c2n1`, in data set [9], the inhibition was 82%. The Activity in data set [4] was 74%; in data set [5] it was 71%; in data set [1], 31.4 µM/min; in data set [2] it was 102 µM/min; in [7], 46%; in data set [3], 47.9 µM/min. In data set [6], the Papp at 10 h, 100 ug/ml stood at 74 nm/s. Besides, the Activity (umolequiv/umol) in [8] is 2.3.
